# Measurements reported in ChEMBL document CHEMBL1135530, “Selective alpha4beta7 integrin antagonists and their potential as antiinflammatory agents” (J Med Chem, 2002).
# pIC50: −log10 of the molar value. Peptide text beside a SMILES is read from it.
# Columns and labels:
# Integrin alpha-4/beta-7 = molecular target: T1, Integrin alpha-4/beta-7 (Homo sapiens, UniProt P13612+P26010); assay: Ability to block the alpha4-beta7 integrin-MAdCAM-1 binding interaction using a protein ELISA format; type: protein-complex assay
# T1 sequence (P13612 whole entry): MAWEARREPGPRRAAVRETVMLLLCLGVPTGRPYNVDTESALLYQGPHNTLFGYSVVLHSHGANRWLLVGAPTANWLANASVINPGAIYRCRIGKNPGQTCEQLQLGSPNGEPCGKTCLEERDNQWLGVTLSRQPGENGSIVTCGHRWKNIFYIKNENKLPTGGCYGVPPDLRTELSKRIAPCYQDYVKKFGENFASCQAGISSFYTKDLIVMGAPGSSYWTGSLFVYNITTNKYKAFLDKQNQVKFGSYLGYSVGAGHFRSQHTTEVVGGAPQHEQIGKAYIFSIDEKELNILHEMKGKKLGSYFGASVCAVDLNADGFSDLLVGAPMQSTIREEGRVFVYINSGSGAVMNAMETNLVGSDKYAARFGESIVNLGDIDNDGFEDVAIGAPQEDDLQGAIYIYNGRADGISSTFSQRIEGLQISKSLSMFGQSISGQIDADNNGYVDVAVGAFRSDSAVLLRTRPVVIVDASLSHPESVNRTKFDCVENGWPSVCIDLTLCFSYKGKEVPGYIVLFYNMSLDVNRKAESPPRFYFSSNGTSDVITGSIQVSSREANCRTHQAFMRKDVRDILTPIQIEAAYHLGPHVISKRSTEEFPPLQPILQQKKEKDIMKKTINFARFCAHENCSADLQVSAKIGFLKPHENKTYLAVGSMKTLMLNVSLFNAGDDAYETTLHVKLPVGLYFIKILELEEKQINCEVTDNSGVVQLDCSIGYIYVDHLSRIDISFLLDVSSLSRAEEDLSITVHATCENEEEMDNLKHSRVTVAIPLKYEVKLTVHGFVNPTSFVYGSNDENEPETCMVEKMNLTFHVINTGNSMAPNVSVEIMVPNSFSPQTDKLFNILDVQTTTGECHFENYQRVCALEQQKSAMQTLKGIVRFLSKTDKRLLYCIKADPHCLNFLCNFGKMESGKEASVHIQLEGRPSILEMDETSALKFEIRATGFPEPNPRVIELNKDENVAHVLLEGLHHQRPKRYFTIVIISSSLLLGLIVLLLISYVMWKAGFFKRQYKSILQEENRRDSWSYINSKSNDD
# T1 sequence (P26010 whole entry): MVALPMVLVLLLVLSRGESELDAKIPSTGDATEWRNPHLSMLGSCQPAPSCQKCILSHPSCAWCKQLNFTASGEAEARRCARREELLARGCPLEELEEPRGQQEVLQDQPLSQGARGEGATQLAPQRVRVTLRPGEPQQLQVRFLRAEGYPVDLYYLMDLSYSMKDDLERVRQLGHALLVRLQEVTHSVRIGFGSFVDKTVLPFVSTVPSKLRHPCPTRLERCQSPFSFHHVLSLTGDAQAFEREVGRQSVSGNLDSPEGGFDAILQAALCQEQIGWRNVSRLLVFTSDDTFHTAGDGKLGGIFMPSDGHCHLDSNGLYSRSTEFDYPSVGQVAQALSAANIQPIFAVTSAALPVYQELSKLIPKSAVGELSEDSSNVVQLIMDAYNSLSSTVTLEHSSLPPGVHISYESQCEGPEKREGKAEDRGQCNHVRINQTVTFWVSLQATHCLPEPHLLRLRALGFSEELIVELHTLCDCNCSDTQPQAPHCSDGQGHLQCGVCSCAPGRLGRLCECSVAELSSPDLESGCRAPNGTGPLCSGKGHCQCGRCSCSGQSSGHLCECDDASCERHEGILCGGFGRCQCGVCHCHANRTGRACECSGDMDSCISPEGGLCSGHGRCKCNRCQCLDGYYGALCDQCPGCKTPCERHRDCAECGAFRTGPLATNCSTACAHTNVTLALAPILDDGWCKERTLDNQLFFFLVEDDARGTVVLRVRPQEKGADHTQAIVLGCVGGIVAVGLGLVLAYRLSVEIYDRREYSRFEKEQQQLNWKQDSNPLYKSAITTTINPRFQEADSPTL
# In short: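 Plates coated overnight at 4 °C with anti-human α4 antibody 9F10 (2 µg/mL), blocked in Tris pH 7.5 buffer with 1 mM MnCl2, Tween-20 and 0.5% BSA, then loaded with α4β7 purified from transfected JY cells (2 µg/mL). Compounds (1 nM–200 µM final, triplicate) plus MAdCAM-1-Ig-HRP (1 µg/mL), 2 h room temperature. TMB read at 450 nm; IC50 at half-maximal absorbance.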
# [1] = Selectivity is the ratio of inhibitory concentrations at alpha4-beta1 integrin to alpha4-beta7 integrin
# Integrin alpha-4/beta-1 = Integrin alpha-4/beta-1 (Homo sapiens, UniProt P05556+P13612); assay: Inhibitory concentration affording 50% inhibition of alpha4-beta1 integrin binding to VCAM-1, using ELISA assay.; type: protein-complex assay
# Sequence of Integrin alpha-4/beta-1 (P05556 whole entry, one chain of several, the tested form may be a part): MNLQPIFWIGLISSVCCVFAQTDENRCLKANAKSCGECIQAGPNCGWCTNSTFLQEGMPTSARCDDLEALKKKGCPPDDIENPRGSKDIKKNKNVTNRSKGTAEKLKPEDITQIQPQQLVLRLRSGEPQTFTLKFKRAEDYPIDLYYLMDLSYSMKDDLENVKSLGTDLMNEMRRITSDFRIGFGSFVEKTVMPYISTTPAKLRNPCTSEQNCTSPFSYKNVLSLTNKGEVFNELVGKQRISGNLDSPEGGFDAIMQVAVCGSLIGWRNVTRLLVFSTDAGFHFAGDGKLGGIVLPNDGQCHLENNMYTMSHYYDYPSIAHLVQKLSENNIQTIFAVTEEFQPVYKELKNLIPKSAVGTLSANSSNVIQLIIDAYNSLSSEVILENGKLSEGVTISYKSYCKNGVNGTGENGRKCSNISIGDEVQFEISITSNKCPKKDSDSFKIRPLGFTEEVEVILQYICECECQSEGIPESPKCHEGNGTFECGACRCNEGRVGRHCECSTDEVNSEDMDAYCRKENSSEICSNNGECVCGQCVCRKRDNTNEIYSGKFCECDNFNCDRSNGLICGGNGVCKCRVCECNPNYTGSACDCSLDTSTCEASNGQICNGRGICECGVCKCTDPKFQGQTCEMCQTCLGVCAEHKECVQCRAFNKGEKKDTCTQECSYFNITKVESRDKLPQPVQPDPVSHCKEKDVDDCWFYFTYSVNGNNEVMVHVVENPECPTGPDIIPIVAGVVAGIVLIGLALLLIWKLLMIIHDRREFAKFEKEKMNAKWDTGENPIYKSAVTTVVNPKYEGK
# In short: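 α4β1 extracted from Ramos cell membranes (lectin chromatography, gel filtration in 1% octylglucoside), with 1 mM MnCl2 throughout. Wells coated with 4 µg/mL recombinant soluble human VCAM-1 (5 N-terminal Ig domains, from CHO cells) and blocked with 1% BSA. Inhibitor and receptor 2 h at 37 °C in Tris pH 7.4. Bound receptor detected with anti-β1 mAb 2D4.6, then HRP anti-mouse and TMB at 450 nm. IC50 at half-maximal absorbance.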
# Integrin alpha-V/beta-3 = Integrin alpha-V/beta-3 (Homo sapiens, UniProt P05106+P06756); assay: Ability to block the alphaV-beta3 integrin binding to vitronectin; type: protein-complex assay
# Integrin alpha-5/beta-1 = Integrin alpha-5/beta-1 (Homo sapiens, UniProt P05556+P08648); assay: Ability to block the alpha5-beta1 integrin binding to fibronectin; type: protein-complex assay
# Sequence of Integrin alpha-5/beta-1 (P05556 21-798 limits assumed): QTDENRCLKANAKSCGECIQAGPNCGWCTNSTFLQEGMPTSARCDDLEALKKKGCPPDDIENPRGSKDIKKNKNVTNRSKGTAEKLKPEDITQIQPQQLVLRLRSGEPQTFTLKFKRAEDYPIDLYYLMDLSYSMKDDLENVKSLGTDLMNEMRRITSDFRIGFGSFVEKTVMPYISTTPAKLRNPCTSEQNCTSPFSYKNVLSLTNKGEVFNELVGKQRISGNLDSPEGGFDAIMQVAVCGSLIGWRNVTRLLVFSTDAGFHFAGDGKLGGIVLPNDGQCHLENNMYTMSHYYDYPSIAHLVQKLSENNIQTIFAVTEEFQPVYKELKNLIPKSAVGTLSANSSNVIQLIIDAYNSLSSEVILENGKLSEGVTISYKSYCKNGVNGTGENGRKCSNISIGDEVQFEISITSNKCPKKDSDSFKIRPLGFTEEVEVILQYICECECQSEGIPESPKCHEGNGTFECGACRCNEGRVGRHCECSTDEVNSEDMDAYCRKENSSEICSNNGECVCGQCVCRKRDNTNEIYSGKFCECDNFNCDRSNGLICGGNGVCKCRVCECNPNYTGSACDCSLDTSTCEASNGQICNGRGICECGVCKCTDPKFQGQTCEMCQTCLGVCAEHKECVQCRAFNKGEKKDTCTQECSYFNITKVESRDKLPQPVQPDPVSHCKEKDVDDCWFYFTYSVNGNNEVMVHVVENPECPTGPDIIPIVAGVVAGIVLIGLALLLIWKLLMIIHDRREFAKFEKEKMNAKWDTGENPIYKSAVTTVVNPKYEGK
# Sequence of Integrin alpha-5/beta-1 (P08648 42-894 limits assumed): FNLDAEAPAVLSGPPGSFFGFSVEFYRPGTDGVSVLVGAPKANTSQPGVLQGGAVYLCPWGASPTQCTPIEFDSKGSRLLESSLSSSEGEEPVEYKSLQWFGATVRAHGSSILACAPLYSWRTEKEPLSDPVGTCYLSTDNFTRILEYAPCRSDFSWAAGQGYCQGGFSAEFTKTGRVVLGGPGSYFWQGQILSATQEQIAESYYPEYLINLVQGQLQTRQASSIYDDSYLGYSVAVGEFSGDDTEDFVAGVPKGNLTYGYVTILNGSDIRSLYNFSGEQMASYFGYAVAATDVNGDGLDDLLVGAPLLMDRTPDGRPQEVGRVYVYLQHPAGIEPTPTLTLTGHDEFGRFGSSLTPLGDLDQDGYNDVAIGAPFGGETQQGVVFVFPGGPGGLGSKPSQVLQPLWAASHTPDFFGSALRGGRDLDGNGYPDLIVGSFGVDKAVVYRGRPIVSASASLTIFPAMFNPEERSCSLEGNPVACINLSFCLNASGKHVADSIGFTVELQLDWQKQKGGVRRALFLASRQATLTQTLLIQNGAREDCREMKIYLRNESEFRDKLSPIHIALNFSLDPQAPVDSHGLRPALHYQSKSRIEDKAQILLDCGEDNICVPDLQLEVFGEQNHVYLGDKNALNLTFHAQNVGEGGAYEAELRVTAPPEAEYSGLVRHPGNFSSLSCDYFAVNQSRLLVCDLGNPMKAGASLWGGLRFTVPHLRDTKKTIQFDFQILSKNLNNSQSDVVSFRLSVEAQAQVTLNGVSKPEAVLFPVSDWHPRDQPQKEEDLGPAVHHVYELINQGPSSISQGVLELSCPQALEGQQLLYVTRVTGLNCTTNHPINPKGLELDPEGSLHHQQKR
# Sequence of Integrin alpha-5/beta-1 (P08648 895-1049 limits assumed): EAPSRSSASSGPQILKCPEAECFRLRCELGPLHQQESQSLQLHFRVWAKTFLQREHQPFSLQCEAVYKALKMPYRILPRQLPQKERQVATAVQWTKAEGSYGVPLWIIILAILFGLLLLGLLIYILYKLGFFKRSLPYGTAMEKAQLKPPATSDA
# [2] = molecular target: Intercellular adhesion molecule (ICAM-1), Integrin alpha-L/beta-2 (Homo sapiens, UniProt P05107+P05362+P20701); assay: Ability to block alphaL-beta2 integrin binding to ICAM-1; type: protein-complex assay
# Sequence of Intercellular adhesion molecule (ICAM-1), Integrin alpha-L/beta-2 (P20701 whole entry): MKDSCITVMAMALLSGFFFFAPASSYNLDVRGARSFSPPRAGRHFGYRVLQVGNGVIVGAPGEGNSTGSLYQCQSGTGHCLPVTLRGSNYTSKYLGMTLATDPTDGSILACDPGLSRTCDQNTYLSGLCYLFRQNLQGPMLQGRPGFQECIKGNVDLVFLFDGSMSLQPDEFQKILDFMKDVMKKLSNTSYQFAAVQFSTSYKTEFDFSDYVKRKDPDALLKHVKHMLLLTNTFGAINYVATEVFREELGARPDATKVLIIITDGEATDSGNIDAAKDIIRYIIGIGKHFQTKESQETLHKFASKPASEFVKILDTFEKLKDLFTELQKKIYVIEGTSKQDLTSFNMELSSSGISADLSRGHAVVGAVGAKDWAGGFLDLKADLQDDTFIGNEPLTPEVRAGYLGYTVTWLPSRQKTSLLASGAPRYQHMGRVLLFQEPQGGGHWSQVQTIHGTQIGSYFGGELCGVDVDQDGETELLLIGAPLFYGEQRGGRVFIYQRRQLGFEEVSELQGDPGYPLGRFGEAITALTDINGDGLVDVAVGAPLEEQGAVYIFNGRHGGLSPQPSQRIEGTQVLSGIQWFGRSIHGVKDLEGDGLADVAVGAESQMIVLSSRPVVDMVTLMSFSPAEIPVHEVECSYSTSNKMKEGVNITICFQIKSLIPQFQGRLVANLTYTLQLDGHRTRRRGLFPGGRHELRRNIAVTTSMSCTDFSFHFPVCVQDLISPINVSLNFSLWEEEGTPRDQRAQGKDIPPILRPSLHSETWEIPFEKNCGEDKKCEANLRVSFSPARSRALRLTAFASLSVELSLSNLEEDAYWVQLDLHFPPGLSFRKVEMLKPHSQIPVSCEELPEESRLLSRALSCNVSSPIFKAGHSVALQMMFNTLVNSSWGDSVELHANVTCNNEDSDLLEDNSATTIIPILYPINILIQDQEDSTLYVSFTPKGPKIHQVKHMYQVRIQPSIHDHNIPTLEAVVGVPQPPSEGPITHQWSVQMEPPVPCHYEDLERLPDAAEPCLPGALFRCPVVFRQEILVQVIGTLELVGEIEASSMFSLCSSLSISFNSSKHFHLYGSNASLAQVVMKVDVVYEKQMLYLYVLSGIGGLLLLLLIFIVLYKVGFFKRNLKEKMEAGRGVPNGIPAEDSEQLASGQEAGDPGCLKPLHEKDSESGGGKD
# Sequence of Intercellular adhesion molecule (ICAM-1), Integrin alpha-L/beta-2 (P05362 whole entry): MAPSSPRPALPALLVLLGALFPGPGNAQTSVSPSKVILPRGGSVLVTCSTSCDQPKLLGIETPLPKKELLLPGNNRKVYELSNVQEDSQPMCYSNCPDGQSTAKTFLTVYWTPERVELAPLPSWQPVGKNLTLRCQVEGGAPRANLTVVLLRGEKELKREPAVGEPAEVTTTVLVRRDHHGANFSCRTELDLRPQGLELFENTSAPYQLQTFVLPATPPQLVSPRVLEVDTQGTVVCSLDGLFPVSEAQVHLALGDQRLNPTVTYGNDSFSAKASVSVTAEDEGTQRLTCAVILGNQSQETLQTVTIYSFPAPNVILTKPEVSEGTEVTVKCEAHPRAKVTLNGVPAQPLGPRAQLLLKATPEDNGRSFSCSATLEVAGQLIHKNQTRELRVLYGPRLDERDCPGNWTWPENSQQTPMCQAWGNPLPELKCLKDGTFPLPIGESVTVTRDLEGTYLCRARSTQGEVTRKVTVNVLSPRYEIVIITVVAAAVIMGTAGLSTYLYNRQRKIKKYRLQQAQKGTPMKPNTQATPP
# Sequence of Intercellular adhesion molecule (ICAM-1), Integrin alpha-L/beta-2 (P05107 whole entry): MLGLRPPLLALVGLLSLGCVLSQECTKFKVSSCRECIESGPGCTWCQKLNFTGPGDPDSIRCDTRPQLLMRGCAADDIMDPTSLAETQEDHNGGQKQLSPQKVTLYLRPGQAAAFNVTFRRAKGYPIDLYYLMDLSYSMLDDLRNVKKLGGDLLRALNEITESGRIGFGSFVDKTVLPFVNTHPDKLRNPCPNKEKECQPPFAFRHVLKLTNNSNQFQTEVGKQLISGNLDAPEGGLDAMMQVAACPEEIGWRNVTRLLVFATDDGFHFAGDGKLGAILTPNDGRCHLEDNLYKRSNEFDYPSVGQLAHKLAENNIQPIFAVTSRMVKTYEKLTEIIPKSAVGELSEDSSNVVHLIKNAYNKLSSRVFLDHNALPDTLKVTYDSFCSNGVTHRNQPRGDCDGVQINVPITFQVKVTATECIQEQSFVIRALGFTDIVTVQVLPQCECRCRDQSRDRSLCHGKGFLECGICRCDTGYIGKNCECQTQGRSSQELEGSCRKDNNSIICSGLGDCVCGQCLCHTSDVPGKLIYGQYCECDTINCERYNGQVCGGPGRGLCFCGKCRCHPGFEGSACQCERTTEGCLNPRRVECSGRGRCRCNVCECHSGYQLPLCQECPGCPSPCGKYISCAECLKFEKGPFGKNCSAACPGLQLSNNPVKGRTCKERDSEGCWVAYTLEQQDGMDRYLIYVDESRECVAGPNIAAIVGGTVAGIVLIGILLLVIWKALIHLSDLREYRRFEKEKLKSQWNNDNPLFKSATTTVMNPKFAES
# [3] = molecular target: Integrin alpha-IIb/beta-3 (Homo sapiens, UniProt P05106+P08514); assay: Inhibition of alpha IIb beta3 integrin binding to fibrinogen; type: protein-complex assay
SMILES,Ratio [1],other results
CC(C)C[C@H]1NC(=O)[C@H]([C@H](C)O)NC(=O)[C@@H](CC(=O)O)NC(=O)[C@@H](CO)NC(=O)[C@@H](CCCN=C(N)N)NC(=O)[C@H](N)CSSC[C@H](C(N)=O)NC1=O,> 2.3,pIC50 (Integrin alpha-4/beta-7): 4.37; pIC50 (Integrin alpha-4/beta-1): < 4.00
CSCC[C@@H]1NC(=O)[C@@H](CCCN=C(N)N)NC(=O)[C@H](N)CSSC[C@H](C(N)=O)NC(=O)[C@@H](CC(C)C)NC(=O)[C@H]([C@@H](C)O)NC(=O)[C@@H](CC(=O)O)NC1=O,1.5,–
CC(C)C[C@H]1NC(=O)[C@H](C(C)C)NC(=O)[C@@H](CC(=O)O)NC(=O)[C@H](CO)NC(=O)[C@@H](CCCN=C(N)N)NC(=O)[C@H](N)CSSC[C@H](C(N)=O)NC1=O,15.5,–
CC(C)C[C@@H]1NC(=O)[C@@H](CCCN=C(N)N)NC(=O)[C@H](N)CSSC[C@H](C(N)=O)NC(=O)[C@@H](CC(C)C)NC(=O)[C@H]([C@@H](C)O)NC(=O)[C@@H](CC(=O)O)NC1=O,0.42,–
CC(C)C[C@H]1NC(=O)[C@H]([C@@H](C)O)NC(=O)[C@@H](CC(=O)O)NC(=O)[C@H](CO)NC(=O)[C@@H](CCCN=C(N)N)NC(=O)[C@H](N)CSSC[C@H](C(=O)O)NC1=O,3.1,–
"CC(C)C[C@@H]1NC(=O)[C@H]([C@@H](C)O)NC(=O)[C@H](CC(=O)O)NC(=O)[C@H](CO)NC(=O)[C@H](CCCN=C(N)N)NC(=O)[C@@H](N)CSSC[C@@H](C(=O)NCC(=O)N[C@@H](CCC(=O)O)C(N)=O)NC1=O (HELM PEPTIDE1{C.R.S.D.T.L.C.G.E.[am]}$PEPTIDE1,PEPTIDE1,1:R3-7:R3$$$V2.0)",–,pIC50 (Integrin alpha-4/beta-7): 7.52; pIC50 (Integrin alpha-V/beta-3): 6.00; pIC50 (Integrin alpha-4/beta-1): 5.96; pIC50 (Integrin alpha-5/beta-1): 5.21; pIC50 [2]: < 4.00; pIC50 [3]: < 4.60
CC(C)C[C@H]1NC(=O)[C@H]([C@@H](C)O)NC(=O)[C@@H](CC(N)=O)NC(=O)[C@H](CO)NC(=O)[C@@H](CCCN=C(N)N)NC(=O)[C@H](N)CSSC[C@H](C(N)=O)NC1=O,0.5,–
CC(C)C[C@H]1NC(=O)[C@H]([C@@H](C)O)NC(=O)[C@@H](CC(=O)O)NC(=O)[C@H](CO)NC(=O)[C@@H](Cc2ccc(O)cc2)NC(=O)[C@H](N)CSSC[C@H](C(N)=O)NC1=O,0.07,–

# Second part, led by results:
Ratio [1],SMILES,other results
2.5,CC(C)C[C@H]1NC(=O)[C@@H]([C@@H](C)O)NC(=O)[C@@H](CC(=O)O)NC(=O)[C@H](CO)NC(=O)[C@@H](CCCN=C(N)N)NC(=O)[C@H](N)CSSC[C@H](C(N)=O)NC1=O,pIC50 (Integrin alpha-4/beta-7): 5.10; pIC50 (Integrin alpha-4/beta-1): 4.70
6,CC(C)C[C@H]1NC(=O)[C@H]([C@@H](C)O)NC(=O)[C@@H](CC(=O)O)NC(=O)[C@H](CO)NC(=O)[C@@H](CCCCN)NC(=O)[C@H](N)CSSC[C@H](C(N)=O)NC1=O,–
> 9,C[C@@H](O)[C@@H]1NC(=O)[C@@H](CC(=O)O)NC(=O)[C@H](CO)NC(=O)[C@@H](CCCN=C(N)N)NC(=O)[C@H](N)CSSC[C@H](C(N)=O)NC(=O)CNC1=O,–
13.1,CC(C)[C@H]1NC(=O)[C@H]([C@@H](C)O)NC(=O)[C@@H](CC(=O)O)NC(=O)[C@H](CO)NC(=O)[C@@H](CCCN=C(N)N)NC(=O)[C@H](N)CSSC[C@H](C(N)=O)NC1=O,–
0.37,CC(C)C[C@H]1NC(=O)[C@H]([C@@H](C)O)NC(=O)[C@@H](CC(=O)O)NC(=O)[C@H](CO)NC(=O)[C@@H](Cc2c[nH]c3ccccc23)NC(=O)[C@H](N)CSSC[C@H](C(N)=O)NC1=O,–
